Reference: article PMC5308917 (Science translational medicine, 2017)
Where no end group is shown, it is not given here.

Assays:
[1] = test system: VEGF-induced vascular leakage; assay: VEGF-induced leakage in rabbit eyes; format: in vivo, rabbit (Dutch Belted)
Summary of the method: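 A single intravitreous dose of test compound (50 μg) or comparator (500 μg) was given in one eye, with vehicle in the fellow eye. VEGF (10 μg) was injected into both eyes on day 23, VFP done day 30, eyes rescanned without fluorescein day 43, VEGF (10 μg) reinjected both eyes day 53, VFP day 60. For VFP, 15 mg sodium fluorescein was given via ear vein. After 1 h, fluorescence was scanned retina-to-cornea, taking the AUC 5–7 mm in front of the retina.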

integrin α5β1 = integrin α5β1 (Homo sapiens, UniProt P05556+P08648); assay: Fluorescence anisotropy, integrin α5β1; format: binding
Chain of integrin α5β1 (P08648 42-995 limits assumed): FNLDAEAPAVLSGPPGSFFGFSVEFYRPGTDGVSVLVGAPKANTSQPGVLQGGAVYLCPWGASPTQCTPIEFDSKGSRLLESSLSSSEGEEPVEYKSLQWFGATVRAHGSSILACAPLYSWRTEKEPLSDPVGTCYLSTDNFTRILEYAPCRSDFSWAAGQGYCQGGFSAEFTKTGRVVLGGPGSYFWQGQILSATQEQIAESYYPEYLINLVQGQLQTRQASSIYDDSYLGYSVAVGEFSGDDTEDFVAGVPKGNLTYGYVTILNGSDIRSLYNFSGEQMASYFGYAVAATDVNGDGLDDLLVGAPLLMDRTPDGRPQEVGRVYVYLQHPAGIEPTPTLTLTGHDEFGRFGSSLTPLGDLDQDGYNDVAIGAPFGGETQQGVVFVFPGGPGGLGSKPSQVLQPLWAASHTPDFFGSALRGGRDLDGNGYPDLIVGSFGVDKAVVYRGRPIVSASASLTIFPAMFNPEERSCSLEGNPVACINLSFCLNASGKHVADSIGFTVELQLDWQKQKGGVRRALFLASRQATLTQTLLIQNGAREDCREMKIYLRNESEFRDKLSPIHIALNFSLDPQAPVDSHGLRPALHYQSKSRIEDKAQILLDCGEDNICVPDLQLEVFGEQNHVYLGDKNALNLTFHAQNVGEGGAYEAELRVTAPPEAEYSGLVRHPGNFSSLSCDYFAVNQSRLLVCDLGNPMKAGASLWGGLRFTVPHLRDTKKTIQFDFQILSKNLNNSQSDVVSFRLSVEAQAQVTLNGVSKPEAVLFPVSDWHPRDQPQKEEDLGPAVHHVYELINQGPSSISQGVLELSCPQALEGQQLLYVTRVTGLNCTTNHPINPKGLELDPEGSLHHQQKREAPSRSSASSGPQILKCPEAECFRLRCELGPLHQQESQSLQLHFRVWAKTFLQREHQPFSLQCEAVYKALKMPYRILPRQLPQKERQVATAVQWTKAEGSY
Chain of integrin α5β1 (P05556 21-728 limits assumed): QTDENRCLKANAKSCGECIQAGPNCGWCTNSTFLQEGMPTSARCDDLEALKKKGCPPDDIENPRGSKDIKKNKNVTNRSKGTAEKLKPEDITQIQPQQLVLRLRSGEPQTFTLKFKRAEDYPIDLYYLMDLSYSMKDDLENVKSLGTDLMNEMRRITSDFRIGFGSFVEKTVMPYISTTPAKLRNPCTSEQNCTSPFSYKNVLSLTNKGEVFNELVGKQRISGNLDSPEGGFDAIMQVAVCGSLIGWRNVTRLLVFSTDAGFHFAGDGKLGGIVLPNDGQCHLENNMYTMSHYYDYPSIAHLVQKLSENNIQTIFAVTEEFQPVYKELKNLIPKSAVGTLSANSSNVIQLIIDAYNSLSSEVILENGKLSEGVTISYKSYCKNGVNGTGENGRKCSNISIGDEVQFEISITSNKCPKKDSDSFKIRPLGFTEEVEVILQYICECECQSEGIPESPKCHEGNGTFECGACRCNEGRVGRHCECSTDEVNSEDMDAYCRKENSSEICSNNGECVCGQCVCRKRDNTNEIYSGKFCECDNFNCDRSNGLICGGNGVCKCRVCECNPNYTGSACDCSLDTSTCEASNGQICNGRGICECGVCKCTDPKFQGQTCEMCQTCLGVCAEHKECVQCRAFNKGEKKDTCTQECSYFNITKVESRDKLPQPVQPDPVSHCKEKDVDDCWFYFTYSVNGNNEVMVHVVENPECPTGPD
Summary of the method: (§1)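 FAM-labelled test compound (10 nM, dissolved in DMSO; final DMSO 0.0005%) mixed with 0–75 nM soluble recombinant heterodimeric integrin in 50 mM tris pH 7.5, 1 mM CaCl2, 1 mM MgCl2, 100 mM NaCl. Incubated on ice at least 30 min to reach equilibrium. Anisotropy read with vertically polarized excitation at 470 nm, detecting vertical and horizontal emission at 540 nm.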

[2] = Fundus photography after intravitreous injection; format: in vivo, rabbit (Dutch Belted)
Summary of the method: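 Rabbits anaesthetized with IM ketamine (25 mg/kg) and xylazine (2.5 mg/kg), pupils dilated with 2.5% phenylephrine, conjunctiva cleaned with 5% povidone-iodine. Intravitreous injection of 50 μg test compound (or 500 μg comparator) in one eye and vehicle in the fellow eye. Fundus photographs taken 2 and 30 days after injection.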

[3] = Non-GLP safety studies after intravitreous injection; format: in vivo, rabbit; details: independent Clinical Research Organization
integrin αvβ3 = integrin αvβ3 (Homo sapiens, UniProt P05106+P06756); assay: Fluorescence anisotropy, integrin αvβ3; format: binding
Chain of integrin αvβ3 (P06756 31-992 limits assumed): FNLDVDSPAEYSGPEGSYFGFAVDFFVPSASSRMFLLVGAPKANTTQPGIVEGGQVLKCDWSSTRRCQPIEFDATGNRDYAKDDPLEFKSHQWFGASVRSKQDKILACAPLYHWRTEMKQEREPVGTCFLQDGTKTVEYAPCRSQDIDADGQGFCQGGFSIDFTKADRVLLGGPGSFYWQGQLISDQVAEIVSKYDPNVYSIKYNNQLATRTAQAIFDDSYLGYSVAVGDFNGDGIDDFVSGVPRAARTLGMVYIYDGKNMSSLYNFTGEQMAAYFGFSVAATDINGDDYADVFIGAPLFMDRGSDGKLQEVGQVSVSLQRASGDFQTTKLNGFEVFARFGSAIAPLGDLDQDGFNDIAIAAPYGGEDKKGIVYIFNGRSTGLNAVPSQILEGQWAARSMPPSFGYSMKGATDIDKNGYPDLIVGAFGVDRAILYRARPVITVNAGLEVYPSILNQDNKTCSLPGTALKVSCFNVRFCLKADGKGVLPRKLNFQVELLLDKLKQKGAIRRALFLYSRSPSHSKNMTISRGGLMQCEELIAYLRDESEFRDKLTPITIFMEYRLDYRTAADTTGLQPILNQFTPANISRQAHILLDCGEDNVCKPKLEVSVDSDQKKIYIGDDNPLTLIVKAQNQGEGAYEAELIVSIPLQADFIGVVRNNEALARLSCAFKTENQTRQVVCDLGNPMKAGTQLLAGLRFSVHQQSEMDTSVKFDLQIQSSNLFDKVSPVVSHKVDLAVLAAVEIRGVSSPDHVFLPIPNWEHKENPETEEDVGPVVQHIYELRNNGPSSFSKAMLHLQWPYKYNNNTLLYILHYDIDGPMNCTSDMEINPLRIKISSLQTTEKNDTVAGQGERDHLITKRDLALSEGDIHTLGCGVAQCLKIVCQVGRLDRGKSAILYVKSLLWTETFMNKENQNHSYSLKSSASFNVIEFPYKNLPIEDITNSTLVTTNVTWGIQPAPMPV
Chain of integrin αvβ3 (P05106 27-718 limits assumed): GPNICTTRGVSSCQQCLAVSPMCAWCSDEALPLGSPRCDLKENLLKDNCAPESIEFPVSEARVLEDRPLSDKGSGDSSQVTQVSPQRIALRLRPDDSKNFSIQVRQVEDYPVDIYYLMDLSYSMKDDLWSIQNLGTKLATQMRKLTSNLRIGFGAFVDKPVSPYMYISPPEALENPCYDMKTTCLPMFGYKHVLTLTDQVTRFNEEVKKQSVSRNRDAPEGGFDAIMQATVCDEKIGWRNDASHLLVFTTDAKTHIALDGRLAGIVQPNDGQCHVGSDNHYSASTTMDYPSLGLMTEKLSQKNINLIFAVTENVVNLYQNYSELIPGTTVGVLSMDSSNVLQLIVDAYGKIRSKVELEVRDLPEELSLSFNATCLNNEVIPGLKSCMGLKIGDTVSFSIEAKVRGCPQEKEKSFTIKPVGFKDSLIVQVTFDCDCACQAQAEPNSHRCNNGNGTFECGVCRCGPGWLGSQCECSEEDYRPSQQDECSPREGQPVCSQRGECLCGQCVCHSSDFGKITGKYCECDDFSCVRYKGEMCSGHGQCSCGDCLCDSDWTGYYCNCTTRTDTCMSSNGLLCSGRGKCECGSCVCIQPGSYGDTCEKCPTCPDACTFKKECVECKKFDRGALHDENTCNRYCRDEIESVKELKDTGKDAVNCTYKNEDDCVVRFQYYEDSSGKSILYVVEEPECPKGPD
Summary of the method: as §1

VEGFR2 = assay: Proteasomal inhibition by lactacystin and total VEGFR2; format: cell-based, human; details: 5 μM lactacystin with varying concentrations of AXT107
[4] = target: 5-carboxyfluorescein (5-FAM)-labeled AXT107; assay: fluorescence polarisation

Compound: aflibercept: a VEGF-neutralizing protein, which is standard care for patients with NVAMD
- fluorescein in the mid-vitreous, day 60 (representative VFP scans) ([1]; 50 μg of AXT107 or 500 μg of aflibercept, VEGF rechallenge (10 μg) on day 53): higher levels
- leakage remaining at 60 days ([1]; 50 μg of AXT107 versus 500 μg of aflibercept, P < 0.05): 100%
- leakage vs fellow eye controls, day 60 (in words) ([1]; 500 μg of aflibercept, VEGF rechallenge (10 μg) on day 53, VFP day 60): not significantly reduced

Compound: LRRFSTAPFAFIDINDVINF [AXT107]
- Kd (integrin α5β1): 2.21 nM
- gel-like depot in inferior vitreous, persistence ([2]; 50 μg intravitreous, 30 days after injection): still present in the same location 30 days after injection
- dissipation of gel-like depot ([2]; after intraocular injection, inferior vitreous): slowly dissipates over months
- intraocular pressure [3]: no increase in intraocular pressure
- ocular media in the visual axis [3]: no degradation of the ocular media in the visual axis
- retinal toxicity [3]: no retinal toxicity
- Kd (integrin αvβ3): 1.29 nM

Compound: CC(=O)N[C@@H](CSC(=O)[C@]1([C@@H](O)C(C)C)NC(=O)[C@H](C)[C@@H]1O)C(=O)O [lactacystin]
- AXT107-induced degradation of VEGFR2 (VEGFR2): reduced AXT107-induced degradation of VEGFR2

Compound: soluble, recombinant α5β1 heterodimeric integrin (from UniProt P08648 42-1049; P05556 21-728) (complex)
- Kd [4]: 2.21 nM

Compound: soluble, recombinant αvβ3 heterodimeric integrin (from UniProt P06756 31-1048; P05106 27-718) (complex)
- Kd [4]: 1.29 nM
